Results from ChEMBL document CHEMBL1141492, “Potent, exceptionally selective, orally bioavailable inhibitors of TNF-alpha Converting Enzyme (TACE): novel 2-substituted-1H-benzo[d]imidazol-1-yl)methyl)benzamide P1' substituents” (Bioorg Med Chem Lett, 2008).

Columns and labels:
[1] = molecular target: Disintegrin and metalloproteinase domain-containing protein 17 (Sus scrofa, UniProt O77636); experiment: Inhibition of semi purified pig TACE
Blood = experiment: Reduction of LPS-induced TNFalpha in human whole blood; type: functional, tissue-based
Procedure, shortened: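 LPS-induced TNF-α production in human whole blood; suppression of TNF-α measured.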

Interstitial collagenase = molecular target: T1, Interstitial collagenase (Homo sapiens, UniProt P03956); experiment: Inhibition of MMP1
T1 sequence (P03956 whole entry): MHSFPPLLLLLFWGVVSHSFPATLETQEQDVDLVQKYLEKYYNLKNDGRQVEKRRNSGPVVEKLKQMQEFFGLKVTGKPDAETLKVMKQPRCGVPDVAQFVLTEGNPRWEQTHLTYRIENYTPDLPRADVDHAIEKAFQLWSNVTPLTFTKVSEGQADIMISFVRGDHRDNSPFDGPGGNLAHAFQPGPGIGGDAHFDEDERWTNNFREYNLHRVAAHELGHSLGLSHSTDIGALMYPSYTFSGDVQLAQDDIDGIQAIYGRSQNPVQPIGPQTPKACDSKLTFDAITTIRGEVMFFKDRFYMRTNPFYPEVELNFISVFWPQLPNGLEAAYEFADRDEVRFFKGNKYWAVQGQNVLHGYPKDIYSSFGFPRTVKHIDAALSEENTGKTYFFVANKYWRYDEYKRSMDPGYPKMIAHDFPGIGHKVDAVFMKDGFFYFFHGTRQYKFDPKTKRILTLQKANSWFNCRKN

[2] = molecular target: 72 kDa type IV collagenase (Homo sapiens, UniProt P08253); experiment: Inhibition of MMP2
[3] = molecular target: Matrix metalloproteinase-9 (Homo sapiens, UniProt P14780); experiment: Inhibition of MMP9
[4] = Apparent permeability across human Caco-2 cells; type: ADME, cell-based
Procedure, shortened: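 Apparent permeability measured across Caco-2 cell monolayers in the apical-to-basolateral (A→B) direction.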

[5] = Clearance in Sprague-Dawley rat at 5.0 mg/kg, iv; type: ADME, organism-based; parameters: dose 5 mg/kg, route intravenous; details: in vivo
Procedure, shortened: (§1)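 Discrete or cassette (n-in-1) dosing, given intravenously and orally. Sprague–Dawley rats received 5.0 mg/kg iv and 8.0 mg/kg po; beagle dogs received 2.0 mg/kg iv and 8.0 mg/kg po. Three animals per dosing group; averaged values reported. AUC is reported in nM h.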

[6] = Oral bioavailability in Sprague-Dawley rat at 8.0 mg/kg; type: ADME, organism-based; details: in vivo; procedure, shortened: as §1
Stromelysin-1 = Stromelysin-1 (Homo sapiens, UniProt P08254); experiment: Inhibition of MMP3
Matrilysin = molecular target: T2, Matrilysin (Homo sapiens, UniProt P09237); experiment: Inhibition of MMP7
T2 sequence (P09237 whole entry): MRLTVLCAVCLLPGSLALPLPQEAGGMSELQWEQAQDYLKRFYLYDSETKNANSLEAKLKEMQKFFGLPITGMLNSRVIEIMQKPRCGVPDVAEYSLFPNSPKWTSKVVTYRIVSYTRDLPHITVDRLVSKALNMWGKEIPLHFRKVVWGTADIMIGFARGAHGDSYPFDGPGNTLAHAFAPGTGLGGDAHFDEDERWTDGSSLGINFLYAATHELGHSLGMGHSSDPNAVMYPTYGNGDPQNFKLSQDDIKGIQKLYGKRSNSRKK

Stromelysin-2 = Stromelysin-2 (Homo sapiens, UniProt P09238); experiment: Inhibition of MMP10
Procedure, shortened: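 MMP Ki values come from a single determination.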

Collagenase 3 = Collagenase 3 (Homo sapiens, UniProt P45452); experiment: Inhibition of MMP13
[7] = molecular target: Matrix metalloproteinase-14 (Homo sapiens, UniProt P50281); experiment: Inhibition of MMP14
[8] = molecular target: Matrix metalloproteinase-15 (Homo sapiens, UniProt P51511); experiment: Inhibition of MMP15
Procedure, shortened: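 Ki values against each MMP, each from a single determination.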

[9] = molecular target: Matrix metalloproteinase-16 (Homo sapiens, UniProt P51512); experiment: Inhibition of MMP16
Neutrophil collagenase = Neutrophil collagenase (Homo sapiens, UniProt P22894); experiment: Inhibition of MMP8
Neutrophil collagenase, sequence (P22894 whole entry): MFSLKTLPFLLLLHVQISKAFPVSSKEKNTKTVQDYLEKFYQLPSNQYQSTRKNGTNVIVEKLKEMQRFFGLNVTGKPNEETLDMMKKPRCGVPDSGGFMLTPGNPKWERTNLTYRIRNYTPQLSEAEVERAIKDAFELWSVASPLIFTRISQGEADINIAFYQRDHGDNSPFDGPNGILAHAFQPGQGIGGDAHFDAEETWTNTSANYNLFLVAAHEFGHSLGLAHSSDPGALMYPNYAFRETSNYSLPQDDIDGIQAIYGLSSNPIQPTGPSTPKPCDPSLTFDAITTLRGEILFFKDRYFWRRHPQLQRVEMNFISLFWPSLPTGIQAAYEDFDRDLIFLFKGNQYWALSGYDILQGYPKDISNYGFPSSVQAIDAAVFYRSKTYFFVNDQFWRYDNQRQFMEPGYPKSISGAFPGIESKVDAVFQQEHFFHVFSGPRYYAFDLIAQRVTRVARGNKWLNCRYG

Matrix metalloproteinase-15, sequence (P51511 whole entry): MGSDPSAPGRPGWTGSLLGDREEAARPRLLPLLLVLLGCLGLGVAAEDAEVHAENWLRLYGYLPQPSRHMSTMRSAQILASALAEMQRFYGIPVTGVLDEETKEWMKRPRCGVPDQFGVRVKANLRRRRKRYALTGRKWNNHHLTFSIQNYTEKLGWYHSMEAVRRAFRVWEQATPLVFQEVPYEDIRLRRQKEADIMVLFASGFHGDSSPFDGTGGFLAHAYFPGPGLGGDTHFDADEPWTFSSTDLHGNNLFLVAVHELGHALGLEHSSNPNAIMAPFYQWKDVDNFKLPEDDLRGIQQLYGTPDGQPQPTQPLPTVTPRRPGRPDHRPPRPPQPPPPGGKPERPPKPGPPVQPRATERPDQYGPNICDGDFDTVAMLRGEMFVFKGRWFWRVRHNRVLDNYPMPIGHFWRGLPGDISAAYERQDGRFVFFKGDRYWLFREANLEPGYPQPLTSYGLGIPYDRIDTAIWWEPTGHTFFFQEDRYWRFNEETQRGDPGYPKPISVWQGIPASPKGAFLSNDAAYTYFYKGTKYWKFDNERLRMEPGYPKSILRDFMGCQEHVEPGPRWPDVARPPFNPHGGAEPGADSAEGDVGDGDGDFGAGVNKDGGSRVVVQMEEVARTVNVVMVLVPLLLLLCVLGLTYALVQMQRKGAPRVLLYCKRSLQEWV
Disintegrin and metalloproteinase domain-containing protein 17, sequence (O77636 whole entry, the tested form may be a part): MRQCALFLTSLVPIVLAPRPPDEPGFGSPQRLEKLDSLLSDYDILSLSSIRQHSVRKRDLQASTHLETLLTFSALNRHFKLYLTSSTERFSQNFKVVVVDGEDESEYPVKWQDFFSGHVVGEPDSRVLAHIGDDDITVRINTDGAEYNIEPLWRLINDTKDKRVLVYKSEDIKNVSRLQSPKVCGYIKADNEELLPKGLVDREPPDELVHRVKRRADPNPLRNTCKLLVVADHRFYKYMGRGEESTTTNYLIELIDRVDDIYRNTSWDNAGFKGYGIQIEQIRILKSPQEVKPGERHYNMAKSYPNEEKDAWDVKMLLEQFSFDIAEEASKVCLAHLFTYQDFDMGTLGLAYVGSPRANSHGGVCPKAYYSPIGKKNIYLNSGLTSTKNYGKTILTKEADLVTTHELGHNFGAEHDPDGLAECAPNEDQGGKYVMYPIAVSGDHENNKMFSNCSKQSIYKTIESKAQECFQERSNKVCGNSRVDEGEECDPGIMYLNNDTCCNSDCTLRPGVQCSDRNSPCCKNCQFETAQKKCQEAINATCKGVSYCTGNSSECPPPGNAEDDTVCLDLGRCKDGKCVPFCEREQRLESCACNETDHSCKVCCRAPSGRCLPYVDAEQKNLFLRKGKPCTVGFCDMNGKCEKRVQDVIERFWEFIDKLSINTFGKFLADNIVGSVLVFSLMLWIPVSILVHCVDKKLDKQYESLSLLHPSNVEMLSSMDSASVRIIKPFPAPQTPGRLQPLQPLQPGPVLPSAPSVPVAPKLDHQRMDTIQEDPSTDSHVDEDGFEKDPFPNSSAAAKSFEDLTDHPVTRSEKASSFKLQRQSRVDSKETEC
Stromelysin-2, sequence (P09238 whole entry): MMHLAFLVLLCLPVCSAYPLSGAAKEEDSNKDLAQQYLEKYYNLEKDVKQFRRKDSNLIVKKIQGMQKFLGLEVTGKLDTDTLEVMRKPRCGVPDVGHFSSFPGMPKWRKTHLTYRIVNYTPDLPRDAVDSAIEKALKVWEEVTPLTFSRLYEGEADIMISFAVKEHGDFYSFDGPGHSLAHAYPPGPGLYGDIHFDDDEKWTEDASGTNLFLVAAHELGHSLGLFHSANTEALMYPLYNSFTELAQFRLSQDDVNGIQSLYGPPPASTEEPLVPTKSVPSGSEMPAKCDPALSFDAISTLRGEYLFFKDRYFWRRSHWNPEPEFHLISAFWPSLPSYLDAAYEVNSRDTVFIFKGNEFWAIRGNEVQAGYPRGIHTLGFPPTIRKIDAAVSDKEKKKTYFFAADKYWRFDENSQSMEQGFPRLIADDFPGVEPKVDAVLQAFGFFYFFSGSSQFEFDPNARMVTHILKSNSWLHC
72 kDa type IV collagenase, sequence (P08253 whole entry): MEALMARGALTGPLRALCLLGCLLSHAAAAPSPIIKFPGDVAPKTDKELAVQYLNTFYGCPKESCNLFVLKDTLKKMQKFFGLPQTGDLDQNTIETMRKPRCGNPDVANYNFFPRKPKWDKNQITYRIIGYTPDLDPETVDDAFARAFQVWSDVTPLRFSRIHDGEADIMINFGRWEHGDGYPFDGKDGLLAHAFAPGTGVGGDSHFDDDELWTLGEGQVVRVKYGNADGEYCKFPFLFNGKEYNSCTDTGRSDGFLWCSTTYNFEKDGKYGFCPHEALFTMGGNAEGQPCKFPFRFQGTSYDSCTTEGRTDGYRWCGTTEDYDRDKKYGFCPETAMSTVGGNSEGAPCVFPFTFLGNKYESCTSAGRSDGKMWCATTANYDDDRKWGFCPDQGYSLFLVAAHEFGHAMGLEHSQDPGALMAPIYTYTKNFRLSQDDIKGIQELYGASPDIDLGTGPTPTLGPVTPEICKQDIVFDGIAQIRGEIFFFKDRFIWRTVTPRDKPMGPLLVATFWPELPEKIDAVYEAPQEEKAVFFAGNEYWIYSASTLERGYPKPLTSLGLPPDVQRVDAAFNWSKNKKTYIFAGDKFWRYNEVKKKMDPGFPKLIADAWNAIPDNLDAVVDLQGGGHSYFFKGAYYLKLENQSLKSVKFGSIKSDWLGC
Matrix metalloproteinase-16, sequence (P51512 whole entry): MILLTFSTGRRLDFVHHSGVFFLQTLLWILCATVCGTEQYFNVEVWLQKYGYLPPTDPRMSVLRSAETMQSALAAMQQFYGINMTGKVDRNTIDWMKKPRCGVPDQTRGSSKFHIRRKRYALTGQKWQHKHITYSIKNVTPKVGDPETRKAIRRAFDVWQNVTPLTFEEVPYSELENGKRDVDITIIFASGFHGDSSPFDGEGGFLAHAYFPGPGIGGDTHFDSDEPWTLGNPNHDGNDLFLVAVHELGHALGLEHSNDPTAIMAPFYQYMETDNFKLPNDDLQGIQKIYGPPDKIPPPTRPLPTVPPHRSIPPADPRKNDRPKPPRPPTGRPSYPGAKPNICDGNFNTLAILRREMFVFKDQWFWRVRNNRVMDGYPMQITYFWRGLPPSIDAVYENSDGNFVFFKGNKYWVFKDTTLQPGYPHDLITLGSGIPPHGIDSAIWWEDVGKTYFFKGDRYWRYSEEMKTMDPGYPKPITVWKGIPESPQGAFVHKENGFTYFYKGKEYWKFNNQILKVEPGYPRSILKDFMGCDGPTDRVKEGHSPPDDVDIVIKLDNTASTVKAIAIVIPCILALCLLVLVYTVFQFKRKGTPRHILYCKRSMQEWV
Matrix metalloproteinase-9, sequence (P14780 whole entry): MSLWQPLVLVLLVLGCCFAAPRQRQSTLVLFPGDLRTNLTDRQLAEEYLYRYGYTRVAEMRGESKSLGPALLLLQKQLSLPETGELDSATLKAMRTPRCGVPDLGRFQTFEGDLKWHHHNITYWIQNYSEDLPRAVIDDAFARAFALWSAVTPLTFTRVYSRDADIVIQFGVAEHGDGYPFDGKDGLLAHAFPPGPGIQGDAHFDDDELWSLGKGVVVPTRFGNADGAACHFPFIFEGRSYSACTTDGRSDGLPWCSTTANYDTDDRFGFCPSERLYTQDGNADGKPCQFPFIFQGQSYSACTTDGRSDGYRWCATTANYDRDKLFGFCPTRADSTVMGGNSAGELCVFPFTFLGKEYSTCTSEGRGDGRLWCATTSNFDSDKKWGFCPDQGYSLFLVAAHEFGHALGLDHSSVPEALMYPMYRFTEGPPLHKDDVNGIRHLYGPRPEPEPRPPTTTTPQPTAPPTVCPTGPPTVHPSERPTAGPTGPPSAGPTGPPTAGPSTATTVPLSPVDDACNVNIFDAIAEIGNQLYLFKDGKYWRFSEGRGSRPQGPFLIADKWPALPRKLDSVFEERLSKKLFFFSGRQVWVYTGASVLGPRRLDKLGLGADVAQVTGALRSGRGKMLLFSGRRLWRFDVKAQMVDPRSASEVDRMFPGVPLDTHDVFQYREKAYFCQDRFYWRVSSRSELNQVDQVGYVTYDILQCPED
Stromelysin-1, sequence (P08254 whole entry): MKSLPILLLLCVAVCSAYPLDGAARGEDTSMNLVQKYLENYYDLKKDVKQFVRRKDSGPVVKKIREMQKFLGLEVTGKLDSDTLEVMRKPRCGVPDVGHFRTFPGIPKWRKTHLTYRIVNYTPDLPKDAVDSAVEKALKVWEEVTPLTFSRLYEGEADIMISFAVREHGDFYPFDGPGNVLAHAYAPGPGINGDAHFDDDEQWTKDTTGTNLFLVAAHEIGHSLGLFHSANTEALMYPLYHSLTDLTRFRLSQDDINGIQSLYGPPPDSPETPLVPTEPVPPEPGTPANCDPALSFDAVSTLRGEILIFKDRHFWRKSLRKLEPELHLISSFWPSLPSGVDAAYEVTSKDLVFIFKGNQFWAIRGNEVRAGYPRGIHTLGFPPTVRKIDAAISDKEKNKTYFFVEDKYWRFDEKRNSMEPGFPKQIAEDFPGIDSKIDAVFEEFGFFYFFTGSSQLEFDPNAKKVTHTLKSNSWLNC

IC50 [1] | IC50 (Blood) | Ki (Interstitial collagenase) | Ki [2] | Ki [3] | Papp [4] | clearance [5] | bioavailability [6] | Ki (Stromelysin-1) | Ki (Matrilysin) | IC50 (Stromelysin-2) | Ki (Collagenase 3) | Ki [7] | Ki [8] | Ki [9] | Ki (Neutrophil collagenase) | SMILES
1.1 nM | 69 nM | > 4950 nM | > 3330 nM | > 2130 nM | 0.1 ×10⁻⁶ cm/s | 115 mL/min/kg | 22% | – | – | – | – | – | – | – | – | CC(C)c1nc2ccccc2n1Cc1ccc(C(=O)N[C@@H]2C[C@@]3(CCCO3)C[C@@H]2C(=O)NO)cc1
1 nM | 92 nM | > 2130 nM | > 2130 nM | > 2130 nM | 0.1 ×10⁻⁶ cm/s | – | – | 2610 nM | 5860 nM | 1600 nM | > 5030 nM | > 5290 nM | > 7090 nM | > 5550 nM | – | Cc1nc2ccccc2n1Cc1ccc(C(=O)N[C@@H]2CN(C(=O)OC(C)(C)C)C[C@@H]2C(=O)NO)cc1
1 nM | 65 nM | > 4950 nM | > 3330 nM | > 2130 nM | 0.1 ×10⁻⁶ cm/s | 50 mL/min/kg | 8% | – | – | – | – | – | – | – | – | CC(C)c1nc2ccccc2n1Cc1ccc(C(=O)N[C@@H]2CCC[C@@H]2C(=O)NO)cc1
1.6 nM | 105 nM | > 4950 nM | > 3330 nM | > 2130 nM | 0.5 ×10⁻⁶ cm/s | 63.3 mL/min/kg | 8% | – | – | – | – | – | – | – | – | CC(C)c1nc2ccccc2n1Cc1ccc(C(=O)N[C@@H]2CCOC[C@@H]2C(=O)NO)cc1
2.3 nM | 317 nM | > 4950 nM | > 3330 nM | > 2130 nM | 0.4 ×10⁻⁶ cm/s | 113 mL/min/kg | 8% | – | – | – | – | – | – | – | – | C#CCN1C[C@H](C(=O)NO)[C@H](NC(=O)c2ccc(Cn3c(C(C)(C)C)nc4ccccc43)cc2)C1
1.8 nM | 137 nM | > 4950 nM | > 3330 nM | > 2130 nM | 0.1 ×10⁻⁶ cm/s | 155 mL/min/kg | 3% | – | – | – | – | – | – | – | – | C#CCN1C[C@H](C(=O)NO)[C@H](NC(=O)c2ccc(Cn3c(C(C)C)nc4ccccc43)cc2)C1
2.6 nM | 188 nM | > 4950 nM | > 3330 nM | > 2130 nM | 0.7 ×10⁻⁶ cm/s | 20 mL/min/kg | 55% | – | – | – | – | – | – | – | – | CC(F)(F)c1nc2ccccc2n1Cc1ccc(C(=O)N[C@@H]2CCOC[C@@H]2C(=O)NO)cc1
1.6 nM | 34 nM | > 2130 nM | > 2130 nM | > 2130 nM | 0.2 ×10⁻⁶ cm/s | – | – | – | – | – | – | – | – | – | – | CSc1nc2ccccc2n1Cc1ccc(C(=O)N[C@@H]2CNC[C@@H]2C(=O)NO)cc1
1 nM | 70 nM | > 2130 nM | > 2130 nM | > 2130 nM | 0.2 ×10⁻⁶ cm/s | – | – | 3920 nM | 3500 nM | 4600 nM | > 5030 nM | > 5290 nM | > 7090 nM | > 5550 nM | > 3060 nM | CC(C)c1nc2ccccc2n1Cc1ccc(C(=O)N[C@@H]2CN(C(=O)OC(C)(C)C)C[C@@H]2C(=O)NO)cc1
< 1 nM | 62 nM | > 2130 nM | > 2130 nM | > 2130 nM | 0.2 ×10⁻⁶ cm/s | – | – | > 4500 nM | 4080 nM | > 10000 nM | > 5030 nM | > 5290 nM | > 7090 nM | > 5450 nM | – | CSc1nc2ccccc2n1Cc1ccc(C(=O)N[C@@H]2CN(C(=O)OC(C)(C)C)C[C@@H]2C(=O)NO)cc1
1 nM | 102 nM | > 4950 nM | > 3330 nM | > 2130 nM | 0.1 ×10⁻⁶ cm/s | 53.3 mL/min/kg | 20% | – | – | – | – | – | – | – | – | O=C(N[C@@H]1COC[C@@H]1C(=O)NO)c1ccc(Cn2c(C(F)(F)F)nc3ccccc32)cc1
1.6 nM | 64 nM | > 2130 nM | > 2130 nM | > 2130 nM | 0.1 ×10⁻⁶ cm/s | – | – | – | – | – | – | – | – | – | – | CC(C)c1nc2ccccc2n1Cc1ccc(C(=O)N[C@@H]2CNC[C@@H]2C(=O)NO)cc1
2.2 nM | 153 nM | > 4950 nM | > 3330 nM | > 2130 nM | 0.3 ×10⁻⁶ cm/s | 31.7 mL/min/kg | 36% | – | – | – | – | – | – | – | – | CC(C)(F)c1nc2ccccc2n1Cc1ccc(C(=O)N[C@@H]2CCOC[C@@H]2C(=O)NO)cc1
2 nM | 252 nM | > 4950 nM | > 3330 nM | > 2130 nM | 1.4 ×10⁻⁶ cm/s | 48.3 mL/min/kg | 29% | – | – | – | – | – | – | – | – | CC(C)(C)c1nc2ccccc2n1Cc1ccc(C(=O)N[C@@H]2C[C@@]3(CCCO3)C[C@@H]2C(=O)NO)cc1
2.6 nM | 56 nM | > 2130 nM | > 2130 nM | > 2130 nM | 0.1 ×10⁻⁶ cm/s | – | – | – | – | – | – | – | – | – | – | Cc1nc2ccccc2n1Cc1ccc(C(=O)N[C@@H]2CNC[C@@H]2C(=O)NO)cc1

SMILES | IC50 [1] | IC50 (Blood) | Ki (Interstitial collagenase) | Ki [2] | Ki [3] | Papp [4] | clearance [5] | bioavailability [6] | Ki (Stromelysin-1) | Ki (Matrilysin) | IC50 (Stromelysin-2) | Ki (Collagenase 3) | Ki [7] | Ki [8] | Ki [9] | Ki (Neutrophil collagenase)
CSc1nc2ccccc2n1Cc1ccc([C@]2(N)CCN([C@H](CC(C)C)C(=O)NO)C2=O)cc1 | 6.2 nM | 316 nM | > 4950 nM | 302 nM | 934 nM | – | – | – | – | – | – | – | – | – | – | –
O=C(N[C@@H]1CCC[C@@H]1C(=O)NO)c1ccc(Cn2c(C3CC3)nc3ccccc32)cc1 | 2.7 nM | 54 nM | > 4950 nM | > 3330 nM | > 2130 nM | 2 ×10⁻⁶ cm/s | 25 mL/min/kg | 22% | – | – | – | – | – | – | – | –
O=C(N[C@@H]1C[C@@]2(CCCO2)C[C@@H]1C(=O)NO)c1ccc(Cn2c(C3CC3)nc3ccccc32)cc1 | 1.3 nM | 42 nM | > 4950 nM | > 3330 nM | > 2130 nM | 0.1 ×10⁻⁶ cm/s | 23.3 mL/min/kg | 14% | – | – | – | – | – | – | – | –
CC(C)(F)c1nc2ccccc2n1Cc1ccc(C(=O)N[C@@H]2C[C@@]3(CCCO3)C[C@@H]2C(=O)NO)cc1 | < 1 nM | 140 nM | > 4950 nM | > 3330 nM | > 2130 nM | 2.4 ×10⁻⁶ cm/s | 40 mL/min/kg | 33% | – | – | – | – | – | – | – | –
